From ChEMBL document CHEMBL1795290, “Simplification of the tetracyclic SIRT1-selective inhibitor MC2141: coumarin- and pyrimidine-based SIRT1/2 inhibitors with different selectivity profile” (Bioorg Med Chem, 2011) come the findings set out here.

The subject of data set [1] is U-937. In words: Toxicity in human U937 cells at 50 uM incubated for 30 hrs. Format: cell-based. The conditions noted are these: u-937, 30 h.
For data set [2], the target named is T1, NAD-dependent protein deacetylase sirtuin-2 (Homo sapiens) (UniProt Q8IXJ6).
T1 sequence (whole entry): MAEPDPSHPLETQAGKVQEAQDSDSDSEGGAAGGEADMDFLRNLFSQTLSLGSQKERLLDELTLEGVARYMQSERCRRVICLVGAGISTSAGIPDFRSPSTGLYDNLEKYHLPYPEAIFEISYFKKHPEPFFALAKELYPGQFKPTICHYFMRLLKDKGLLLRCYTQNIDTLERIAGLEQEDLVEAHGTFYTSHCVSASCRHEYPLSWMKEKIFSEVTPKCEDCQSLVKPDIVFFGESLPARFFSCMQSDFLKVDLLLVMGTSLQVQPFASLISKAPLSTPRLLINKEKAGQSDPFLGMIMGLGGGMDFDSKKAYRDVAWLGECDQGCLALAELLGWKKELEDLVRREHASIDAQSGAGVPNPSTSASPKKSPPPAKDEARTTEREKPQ
The data set can be described thus: Inhibition of human recombinant SIRT2 expressed in Escherichia coli at 50 uM incubated at 37 degC for 2 hrs by Fluor de Lys fluorescence assay. In short, it runs like this:
(§1)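 Human recombinant enzymes expressed in E. coli: SIRT1 at 2 U, SIRT2 at 7 U. Two-stage assay with a deacetylation step at 37 °C for 2 h, using Fluor de Lys-SIRT1/2 substrate with NAD+ and compound (50 µM single point or a concentration series). IC50 obtained by curve fitting.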

The subject of data set [3] is U-937. The data set can be described thus: Cell cycle arrest in human U937 cells assessed as accumulation at G1/S phase at 50 uM incubated for 30 hrs by flow cytometry. Type of data set: functional, cell-based. The gist of the method: (§2)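 U937 leukaemia cells were exposed to compound at 50 µM for 30 h. Then 2.5 × 10^5 cells were resuspended in hypotonic buffer (0.1% Triton X-100, 0.1% sodium citrate, 50 µg/mL propidium iodide, RNase A) and kept 30 min in the dark. DNA content was read by flow cytometry and cell-cycle phases were modelled. Run in triplicate.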
(Flow cytometry measures light scatter and fluorescence of single cells or particles in a stream.)

In data set [4] the target is T2, NAD-dependent protein deacetylase sirtuin-1 (Homo sapiens) (UniProt Q96EB6).
T2 sequence (whole entry): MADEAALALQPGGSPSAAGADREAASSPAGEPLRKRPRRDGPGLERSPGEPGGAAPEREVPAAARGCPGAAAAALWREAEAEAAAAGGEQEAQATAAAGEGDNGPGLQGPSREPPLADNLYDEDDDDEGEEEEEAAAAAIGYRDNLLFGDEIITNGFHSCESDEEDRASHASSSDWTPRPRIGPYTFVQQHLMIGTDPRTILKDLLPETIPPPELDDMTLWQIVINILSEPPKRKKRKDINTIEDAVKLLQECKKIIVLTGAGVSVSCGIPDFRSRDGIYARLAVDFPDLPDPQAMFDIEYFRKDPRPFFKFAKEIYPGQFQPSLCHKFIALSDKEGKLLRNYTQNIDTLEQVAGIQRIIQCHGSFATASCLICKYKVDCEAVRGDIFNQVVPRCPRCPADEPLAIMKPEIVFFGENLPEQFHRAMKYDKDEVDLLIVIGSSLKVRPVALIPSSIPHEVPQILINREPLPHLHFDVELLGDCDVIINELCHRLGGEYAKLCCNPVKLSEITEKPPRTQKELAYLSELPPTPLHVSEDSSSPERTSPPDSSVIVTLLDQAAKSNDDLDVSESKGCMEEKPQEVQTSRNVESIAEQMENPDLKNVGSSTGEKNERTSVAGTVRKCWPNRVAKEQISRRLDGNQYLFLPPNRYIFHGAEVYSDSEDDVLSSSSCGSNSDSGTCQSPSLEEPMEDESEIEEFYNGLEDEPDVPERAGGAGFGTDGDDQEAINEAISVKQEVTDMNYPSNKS
The data set can be described thus: Inhibition of human recombinant SIRT1 expressed in Escherichia coli at 50 uM incubated at 37 degC for 2 hrs by Fluor de Lys fluorescence assay. In short, it runs like this:
as §1

The subject of data set [5] is U-937. The data set can be described thus: Induction of granulocytic differentiation in human U937 cells assessed as change in CD11c expression at 50 uM […] by FACS assay. Format: functional.
Data set [6] concerns U-937. The data set can be described thus: Induction of apoptosis in human U937 cells assessed as caspase 3/7 activation at 50 uM incubated for 30 hrs by FACS assay based B-Bridge method. Type of data set: functional. The gist of the method: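 U937 cells were treated at 50 µM for 30 h. Apoptosis was scored as caspase 3–7 activation using a caspase 3–7 detection kit, with FACS read-out.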

Data set [7] relates to U-937. The data set can be described thus: Cell cycle arrest in human U937 cells assessed as accumulation at G1 phase at 50 uM incubated for 30 hrs by flow cytometry. Format: functional, cell-based. The gist of the method: as §2
For data set [8], the system named is U-937. In words: Cell cycle arrest in human U937 cells assessed as accumulation at G2/M phase at 50 uM incubated for 30 hrs by flow cytometry. Type of data set: functional, cell-based. In short, it runs like this:
as §2

Data set [9] concerns the target T3, NAD-dependent protein deacetylase sirtuin-2 (Homo sapiens, UniProt Q8IXJ6).
T3 sequence (Q8IXJ6 whole entry): T1 sequence (whole entry)
In words: Inhibition of human recombinant SIRT2 expressed in Escherichia coli incubated at 37 degC for 2 hrs by Fluor de Lys fluorescence assay. The gist of the method:
as §1

Data set [10] addresses T4, NAD-dependent protein deacetylase sirtuin-1 (Homo sapiens, UniProt Q96EB6).
T4 sequence (Q96EB6 whole entry): T2 sequence (whole entry)
In words: Inhibition of human recombinant SIRT1 expressed in Escherichia coli incubated at 37 degC for 2 hrs by Fluor de Lys fluorescence assay. In short, it runs like this:
as §1

Active and inactive are the calls of the source. No cut-off for these calls is given here.

Consider `O=C1Oc2ccc3ccccc3c2CC1C(=O)c1ccco1` (configuration not stated), for which the Activity entry in [1] was “Non-toxic”. The inhibition in [2] was determined as 83.3%; in [4] it was 28.9%. Further, the outcome in [3] was Active.
With `Cc1ccccc1-c1[nH]c(=S)[nH]c(=O)c1Cc1c(O)ccc2ccccc12`, the result in data set [5] was inactive. Besides, the Activity result in data set [1] is “Non-toxic”. Also, in data set [2], the inhibition is 38.4%. In addition, the outcome in data set [6] and in [7] was Active.
Take `Cn1cccc1-c1[nH]c(=S)[nH]c(=O)c1Cc1c(O)ccc2ccccc12`: in [5], the result was inactive. Further, the Activity entry in data set [1] is listed as “Non-toxic”. Further, the inhibition in [2] was determined as 46.2%; in data set [4], 81.3%. In addition, the result in [6] and in data set [7] was Active.
As to `O=c1[nH]c(=S)[nH]c(-c2cccc(Cl)c2)c1Cc1c(O)ccc2ccccc12`, in data set [5], the result was inactive. Also, the Activity entry in data set [1] was “Non-toxic”. The inhibition in data set [2] was 36.1%; in data set [4], 82.6%. Besides, the outcome in data set [6] and in data set [7] was Active.
As to `O=c1nc2oc3ccc4ccccc4c3cc-2c(=O)n1-c1ccccc1`, in data set [5], the result was inactive. For the same molecule, in data set [8], the result was Active.
Consider `O=c1[nH]c(=S)[nH]c(-c2ccc(Cl)cc2)c1Cc1c(O)ccc2ccccc12`, for which, in [5], the outcome was inactive. In addition, the Activity result in data set [1] is given as “Non-toxic”. The inhibition was 35.9% in data set [2] and 79.9% in data set [4]. Also, the outcome in data set [6] and in [7] was Active.
On to `O=c1[nH]c(=S)[nH]c(-c2cccc3ccccc23)c1Cc1c(O)ccc2ccccc12`, for which the result in data set [5] was inactive. For the same molecule, in [1], the Activity entry is reported as “Non-toxic”. Besides, the inhibition in [2] amounted to 45.8%; in [4] it was 81.7%. Further, the result in [6] and in [7] was Active.
Regarding `O=C1Oc2ccc3ccccc3c2CC1C(=O)c1ccc2ccccc2c1` (configuration not stated), the Activity result in [1] is listed as “Non-toxic”. The inhibition in data set [2] came to 91.1%; in data set [4], 5.2%. For the same molecule, the IC50 in data set [9] is 8.9 µM. The result in data set [6] and in [3] was Active.
As for `Cc1cccc(-c2[nH]c(=S)[nH]c(=O)c2Cc2c(O)ccc3ccccc23)c1`, in [5], the outcome was inactive. Besides, the Activity result in data set [1] was “Non-toxic”. Besides, in [2], the inhibition turned out to be 36.1%. Besides, the result in data set [6] and in data set [7] was Active.
Consider `O=C1Oc2ccc3ccccc3c2CC1C(=O)c1ccc(-c2ccccc2)cc1` (configuration not stated), for which the Activity is >30% in data set [5], “Non-toxic” in data set [1] and 18.4% in [6]. Besides, the inhibition was found to be 88.8% in data set [2] and 8.9% in data set [4]. Further, the IC50 in data set [9] turned out to be 10 µM.
For `O=c1[nH]c(=S)[nH]c(CCc2ccccc2)c1Cc1c(O)ccc2ccccc12`, the outcome in data set [5] was inactive. Also, the Activity entry in data set [1] is given as “Non-toxic”. Also, the figures for the inhibition in data set [2] and in [4] were 49.8% and 83%, respectively. The figures for the half-inhibitory concentration (IC50) in [9] and in data set [10] were 50.8 µM and 17.5 µM, respectively. Further, the result in data set [6] was Active.
On to `O=C1Oc2ccc3ccccc3c2CC1C(=O)c1ccncc1` (configuration not stated), for which the Activity in data set [5] is >30%; in data set [1], “Non-toxic”. For the same molecule, the inhibition is 94.5% in [2] and 69.3% in data set [4]. The outcome in data set [3] was Active.
For the molecule `O=c1[nH]c(=S)[nH]c(-c2ccsc2)c1Cc1c(O)ccc2ccccc12`, the outcome in data set [5] was inactive. For the same molecule, in data set [1], the Activity result is “Non-toxic”. Further, the inhibition in [2] was found to be 43.4%; in data set [4] it was 77.3%. For the same molecule, the outcome in data set [6] was Active.
On to `O=C1Oc2ccc3ccccc3c2CC1C(=O)c1ccc(Cl)cc1` (configuration not stated), for which the results for the Activity in data set [5] and in data set [1] were >30% and “Non-toxic”, respectively. Besides, the inhibition in data set [2] was 89.5%; in data set [4], 17.1%. Moreover, in data set [8], the result was Active.
As for `O=c1[nH]c(=S)[nH]c(-c2ccc(-c3ccccc3)cc2)c1Cc1c(O)ccc2ccccc12`, the result in [5] was inactive. The Activity entry in [1] is “Non-toxic”. Moreover, the inhibition in data set [2] came out at 52.4%; in data set [4], 81.9%. Besides, in data set [6], the result was Active.
With `O=c1[nH]c(=S)[nH]c(-c2ccc3ccccc3c2)c1Cc1c(O)ccc2ccccc12`, the outcome in data set [5] was inactive. Moreover, the Activity entry in [1] is recorded as “Non-toxic”. Also, the figures for the inhibition in data set [2] and in [4] were 47.9% and 83%, respectively. Moreover, the IC50 amounted to 49.9 µM in data set [9] and 12.4 µM in data set [10]. Further, the result in data set [6] and in data set [7] was Active.
Turning to `O=C(Cc1ccccc1)C1Cc2c(ccc3ccccc23)OC1=O` (configuration not stated), the Activity result in data set [1] is given as “Non-toxic”. Also, the inhibition in [2] is 81.2%; in [4], 11.3%. The result in [3] was Active.
Regarding `O=c1[nH]c(=S)[nH]c(-c2ccco2)c1Cc1c(O)ccc2ccccc12`, in data set [5], the result was inactive. The Activity result in data set [1] is on record as “Non-toxic”. Further, the inhibition in data set [2] was 45.9%; in data set [4], 82.3%. In addition, in data set [6], the outcome was Active.
The corresponding values for `O=c1[nH]c(=S)[nH]c(-c2cc3ccccc3s2)c1Cc1c(O)ccc2ccccc12` are “inactive”, “Non-toxic”, 51.2%, 82.1% and “Active”.
For the molecule `O=C1Oc2ccc3ccccc3c2CC1C(=O)c1ccsc1` (configuration not stated), the Activity entry in data set [1] is reported as “Non-toxic”. The inhibition in [2] stood at 78.9%; in data set [4], 19.1%. Besides, the result in data set [3] was Active.
Regarding `Cc1ccc(-c2[nH]c(=S)[nH]c(=O)c2Cc2c(O)ccc3ccccc23)cc1`, the result in [5] was inactive. In data set [1], the Activity entry was “Non-toxic”. The inhibition in [2] was found to be 28.5%. Besides, the result in data set [6] and in data set [7] was Active.
On to `O=C1Oc2ccc3ccccc3c2CC1C(=O)c1ccccc1` (configuration not stated), for which the Activity result in [1] was “Non-toxic”. The values for the inhibition in [2] and in data set [4] were 20.2% and 32.1%, respectively. Besides, the IC50 in [9] was found to be 179 µM; in data set [10], 112 µM. Also, the result in data set [6] and in data set [3] was Active.

The inhibition is the change of the read-out against control, counted positive when it falls. Broadly, the IC50 is the concentration at which inhibition is half-maximal.
